Data reported in ChEMBL document CHEMBL4304819, “Natural product pectolinarigenin exhibits potent anti-metastatic activity in colorectal carcinoma cells in vitro and in vivo” (2019).
Activity calls are given as the source filed them. No cut-off for these calls is given here.

Key:
SW48 [1] = assay: Antiproliferative activity against human SW48 cells assessed as reduction in cell viability up to 40 uM by MTT assay; type: functional, cell-based; settings: TDE = time-dependent effect
Summary of the method: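 Exponentially growing cells (2–6 × 10^3 per well) seeded in 96-well plates for 24 h, then exposed to 0, 2.5, 5, 10, 20, 40 µM for 24, 48 and 72 h. MTT (5 mg/mL stock) added 2–4 h at 37 °C; formazan dissolved in DMSO, absorbance at 570 nm. Three independent experiments.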

HCT-116 [2] = assay: Inhibition of colony formation in human HCT116 cells assessed as reduction in size of colonies up to 40 uM incubated for 24 hrs supplemented with fresh medium containing compound every 3 days for 12 days by crystal violet staining-based microscopic analysis; type: functional, cell-based
Summary of the method: (§1)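 400–800 cells per well seeded in 6-well plates; after 24 h, PEC (0–40 μM) added. Medium with or without compound replaced every three days for 12 days. Colonies washed in cold PBS, fixed in methanol, stained 15 min with 0.5% crystal violet and counted under a microscope. Mean ± SD of three experiments.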

SW48 [3] = assay: Inhibition of colony formation in human SW48 cells assessed as reduction in size of colonies up to 40 uM incubated for 24 hrs supplemented with fresh medium containing compound every 3 days for 12 days by crystal violet staining-based microscopic analysis; type: functional, cell-based; summary of the method: as §1
HCT-116 [4] = assay: Induction of apoptosis in human HCT116 cells assessed as appearance of condensed nuclei up to 40 uM after 48 hrs by Hoechst 33258 staining-based fluorescent microscopic analysis; type: functional, cell-based
Summary of the method: (§2)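 Cells (1–2 × 10^5 per well) plated on 18-mm coverslips in six-well plates for 24 h, treated at various concentrations for 48 h, washed with cold PBS, fixed 15 min in 4% paraformaldehyde, stained with Hoechst 33258 (5 μg/ml); condensed/fragmented nuclei scored by fluorescence microscopy (10×); stained positive cells, mean ± SD of three experiments.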

HCT-116 [5] = assay: Induction of apoptosis in human HCT116 cells assessed as nuclear fragmentation up to 40 uM after 48 hrs by Hoechst 33258 staining-based fluorescent microscopic analysis; type: functional, cell-based; summary of the method: as §2
CT26 [6] = assay: Induction of apoptosis in mouse CT26 cells assessed as early apoptotic cells at 20 uM after 48 hrs by Annexin V-FITC/propidium iodide staining-based flow cytometric analysis (reference value: 2.84 %); type: functional
Summary of the method: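 CT26 cells seeded at 1–2 × 10^5 per well in six-well plates for 24 h, then exposed to PEC (0–40 μM) for 24 or 48 h. Cells harvested, washed twice in cold PBS, stained with Annexin V-FITC/PI and read by flow cytometry. Early apoptotic = Annexin V+ only; late apoptotic = Annexin V+/PI+. Mean ± SD of three experiments.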

HCT-116 [7] = assay: Induction of apoptosis in human HCT116 cells assessed as viable cells at 20 uM after 48 hrs by Annexin V-FITC/propidium iodide staining-based flow cytometric analysis (reference value: 86.7 %); type: functional; settings: HCT-116, 48 h, read-out: Activity
Summary of the method: (§3)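 Cells (1–2 × 10^5 per well) seeded in six-well plates 24 h, treated at 0–40 μM for 24 h or 48 h, harvested, washed twice in cold PBS, stained with Annexin V-FITC/PI and analysed by flow cytometry; early (Annexin V only) and late (Annexin V and PI) apoptotic fractions quantified; three experiments.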

HCT-116 [8] = assay: Induction of apoptosis in human HCT116 cells assessed as early apoptotic cells at 20 uM after 48 hrs by Annexin V-FITC/propidium iodide staining-based flow cytometric analysis (reference value: 1.23 %); type: functional; summary of the method: as §3
HCT-116 [9] = assay: Induction of apoptosis in human HCT116 cells assessed as viable cells at 40 uM after 48 hrs by Annexin V-FITC/propidium iodide staining-based flow cytometric analysis (reference value: 86.7 %); type: functional; settings: HCT-116, 48 h, read-out: Activity; summary of the method: as §3
HCT-116 [10] = assay: Induction of apoptosis in human HCT116 cells assessed as decrease in pro-caspase-3 expression up to 40 uM after 48 hrs by Western blot analysis; type: functional, cell-based
Summary of the method: (§4)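 Cells treated 48 h at 0, 10, 20 and 40 μM, washed in cold PBS, lysed in RIPA; protein equalized by Lowry assay, resolved by SDS-PAGE, transferred to PVDF, blocked 1 h at 37 °C, primary antibody overnight at 4 °C, secondary 1 h, ECL detection, densitometry. β-actin loading control.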

HCT-116 [11] = assay: Induction of apoptosis in human HCT116 cells assessed as increase in Bax protein expression up to 40 uM after 48 hrs by Western blot analysis; type: functional, cell-based; summary of the method: as §4
CT26 [12] = assay: Induction of apoptosis in mouse CT26 cells assessed as increase in Bax/Bcl2 protein ratio up to 40 uM after 48 hrs by Western blot analysis; type: functional, cell-based
Summary of the method: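 CT26 cells exposed 48 h to PEC at 0, 10, 20 and 40 μM, washed twice in cold PBS, lysed in RIPA. Protein measured by Lowry and equalized, run on SDS-PAGE, blotted to PVDF. Blocked 1 h at 37 °C, primary antibodies (Bax, Bcl-2, pro-caspase-3, cleaved caspase-3) overnight at 4 °C, secondary 1 h, ECL detection, densitometry.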

HCT-116 [13] = assay: Antimigratory activity against human HCT116 cells assessed as inhibition of cell migration after 48 hrs by crystal violet staining based Boyden-chamber cell migration assay; type: functional
Summary of the method: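 Boyden chamber, 8 μm pores: 1 × 10^5 cells in serum-free medium above, 10% FBS medium below, compound at various concentrations in both chambers; migration 48 h. Non-migrated cells swabbed off; migrated cells fixed in methanol, stained 0.5% crystal violet 20 min, counted in six random fields under light microscope; expressed as % inhibition versus untreated.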

CT26 [14] = assay: Antiinvasive activity against mouse CT26 cells after 48 hrs by crystal violet staining based light microscopic analysis; type: functional, cell-based
Summary of the method: (§5)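 Transwell membrane upper surface coated with Matrigel diluted 1:5 in serum-free medium. 5 × 10^4 cells in serum-free medium in upper part, 10% FBS medium below, treated with various concentrations for 48 h. Non-invading cells removed; underside cells fixed in methanol, stained with 0.5% crystal violet, counted by light microscopy; expressed as % inhibition versus untreated.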

HCT-116 [15] = assay: Antiinvasive activity against human HCT116 cells after 48 hrs by crystal violet staining based light microscopic analysis; type: functional, cell-based; summary of the method: as §5
CT26 [16] = assay: Antimetastatic activity against mouse CT26 cells assessed as inhibition of MMP-9 expression after 48 hrs by Western blot analysis; type: functional, cell-based; summary of the method: as §4
HCT-116 [17] = assay: Antimetastatic activity against human HCT116 assessed as inhibition of MMP-9 expression after 48 hrs by Western blot analysis; type: functional, cell-based; summary of the method: as §4
CT26 [18] = assay: (§6) Antimetastatic activity against mouse CT26 cells allografted in Balb/c mouse assessed as decrease in CD11b-positive/Gr1-positive myeloid cells level in peripheral blood at 25 mg/kg, ip administered daily for 14 days starting from 6 days post implantation by flow cytometric analysis (reference value: 33.2 %); type: functional; parameters: scale not given: the % may be the effect or the level left
CT26 [19] = assay: as §6, with “50” for “25”, “implantation” for “implantation by”; type: functional; parameters: scale not given: the % may be the effect or the level left
CT26 [20] = assay: Antimetastatic activity against mouse CT26 cells allografted in Balb/c mouse assessed as decrease in CD11b-positive/Gr1-positive myeloid cells level in tumour at 50 mg/kg, ip administered daily for 14 days starting from 6 days post implantation flow cytometric analysis (reference value: 10 %); type: functional; parameters: scale not given: the % may be the effect or the level left
CT26 [21] = assay: Antimetastatic activity against mouse CT26 cells allografted in Balb/c mouse assessed as increase in infiltration of CD8+ T cells in blood at 50 mg/kg, ip administered daily for 14 days starting from 6 days post implantation flow cytometric analysis (reference value: 1.35 %); type: functional

## COc1ccc(-c2cc(=O)c3c(O)c(OC)c(O)cc3o2)cc1 [PECTOLINARIGENIN]
SW48 [1]
  inhibition: Tde
HCT-116 [2]
  inhibition: Active
SW48 [3]
  inhibition: Active
HCT-116 [4]
  Activity: Active
HCT-116 [5]
  Activity: Active
CT26 [6]
  Activity: 8.14%
HCT-116 [7]
  viability at 20 µM: 79.2%
HCT-116 [8]
  Activity: 8.86%
HCT-116 [9]
  viability at 40 µM: 73.7%
HCT-116 [10]
  Activity: Active
HCT-116 [11]
  Activity: Active
CT26 [12]
  Activity: Active
HCT-116 [13]
  inhibition: Dose-dependent effect
CT26 [14]
  inhibition: Dose-dependent effect
HCT-116 [15]
  inhibition: Dose-dependent effect
CT26 [16]
  inhibition: Dose-dependent effect
HCT-116 [17]
  inhibition: Dose-dependent effect
CT26 [18]
  Activity: 26.7%
CT26 [19]
  Activity: 20.4%
CT26 [20]
  Activity: 6.47%
CT26 [21]
  Activity: 4.17%
